# V-ATPase pHluor = regulators of yeast V-ATPase proton pumping, primary screen, pHLuorin cytosolic pH fluorescence | S. cerevisiae | response, % at 10 µM | 350,000 compounds, 0.37% hits; in the data active means response mostly above about 7.3%, no sharp cut-off; inactive means mostly below about 5.4%; further: actives read high
# Granule exo inh = LAMP-1 surface exposure blockers, TALL-104 cells – cell-based, flow cytometry, MLPCN library, primary screen; TALL-104 LAMP-1 surface exposure; cells stimulated with thapsigargin and PMA; inhibition, % at 10 µM; 360,000 compounds, 0.66% hits; AID 651702, 2012;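 active means inhibition above about 55%, limit read from the data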
# T cell HTS = modulators of CD8 T cell-vesicle binding, primary screen, mouse 2C CD8+ T cells, flow cytometry; 2C CD8+ T cell-vesicle binding; active compounds read low; response (vesicle binding), % at 7 µM; 330,000 compounds, 0.068% hits;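 active means response, share of CD8 T cells binding vesicles, and their 90th percentile fluorescence all below set limits, cut at about 80% in these data, passing the limit was not always enough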;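 further: values below 100% mean blocked vesicle binding to the CD8+ T cells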
#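 incubation = binding step 1.5 h, 37 °C, antibody labelling 20 min, ice | test system = 2C mouse CD8+ T cells | read-out basis = percent CD8+ FL2 mean versus row control | controls = Peptide-free naked vesicles (low) and QL9 vesicles with 0.7% DMSO vehicle (high) | detection = flow cytometry of vesicle-bound cells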
# Beta2AR agonist = beta2AR agonists driving receptor internalization, primary screen, cell-based, FAP fluorogen, flow cytometry | Am2.2-beta2AR cells | Beta-2 adrenergic receptor (Homo sapiens), P07550 | AID 504454, 2011 | 340,000 compounds, 0.43% hits | response, % (no concentration beside the values);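 active means response above a set limit, near 3 SD of response in nonfluorescent compounds, cut at about 42% in these data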
# Target sequence (P07550 whole entry, looked up): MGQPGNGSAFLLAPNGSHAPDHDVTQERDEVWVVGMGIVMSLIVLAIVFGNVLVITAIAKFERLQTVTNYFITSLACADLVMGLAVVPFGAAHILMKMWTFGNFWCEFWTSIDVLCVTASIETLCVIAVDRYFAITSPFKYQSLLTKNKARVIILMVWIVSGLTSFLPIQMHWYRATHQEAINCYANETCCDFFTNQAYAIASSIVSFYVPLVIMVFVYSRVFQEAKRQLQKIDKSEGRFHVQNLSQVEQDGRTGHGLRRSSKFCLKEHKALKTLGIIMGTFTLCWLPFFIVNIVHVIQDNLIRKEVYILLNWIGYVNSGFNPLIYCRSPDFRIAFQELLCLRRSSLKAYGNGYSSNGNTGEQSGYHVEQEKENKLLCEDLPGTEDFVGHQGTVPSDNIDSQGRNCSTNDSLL
# MPTP block = mitochondrial permeability transition pore inhibitors, primary screen, biochemical, isolated mouse mitochondria, absorbance; Ca2+ swelling absorbance, 30 min; inhibition, % at 10 µM; 360,000 compounds, 1.4% hits;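 active means inhibition of 50% or more, scaled per plate between neutral and stimulator controls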;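 further: 0% = DMSO wells given calcium and 100% = 1 mM EGTA wells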
# rCAG binder = binders of r(CAG) RNA repeats, primary screen, biochemical, fluorescence. r(CAG) RNA repeat, TO-PRO-1 dye displacement fluorescence. inhibition, % at 3 µM. 370,000 compounds, 1.3% hits;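 active means inhibition above the plate cutoff, the mean of all test compounds on that plate plus 3 SD, cut at about 35% in these data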;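 further: 0% = DMSO alone and 100% = 100 µM mitoxantrone as full dye displacement; higher means more dye released from RNA so lower well fluorescence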
# rCAG bind conf = small molecules binding CAG repeat RNA – biochemical, fluorescence, confirmation. inhibition, % at 3 µM. shares compounds with rCAG binder. 4,300 compounds, 70% hits. r(CAG) RNA repeat, TO-PRO-1 dye displacement fluorescence;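 active means inhibition above a per-plate cutoff, the mean inhibition of sample wells plus 3 SD, cut at about 35% in these data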;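 further: loss of TO-PRO-1 fluorescence as compound displaces dye from 1x1 AA loop RNA; 0% = DMSO only wells and 100% = 100 µM mitoxantrone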
# DNA CAG counter = displacement of TO-PRO-1 from CAG DNA duplex, counter-screen for rCAG RNA repeat binder project, biochemical, fluorescence, TO-PRO-1 dye, d(CAG) DNA oligo. shares compounds with rCAG binder. d(CAG) DNA oligo TO-PRO-1 dye displacement. inhibition, % at 3 µM. 4,300 compounds, 94% hits. AID 652068, 2013;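 active means inhibition above its plate's cutoff, the mean test-well inhibition plus 3 SD, cut at about 4.8% in these data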;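 further: 0% = DNA dye mix with DMSO and 100% = 100 µM mitoxantrone; hits displace the dye from DNA and so lower well fluorescence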
# DNA CAG DR = inhibitors of DNA CAG/GTC TO-PRO-1 complex, dose response, counter-screen for rCAG RNA repeat binder project, biochemical, fluorescence, TO-PRO-1 dye; AID 686960, 2013; DNA CAG/GTC duplex TO-PRO-1 dye displacement fluorescence; shares compounds with rCAG binder; IC50, µM; 250 compounds, 20% hits; in the data active means IC50 below about 10 µM
# * marks the source's active call; other numbers are inactive results; i = inactive; · = not tested or not shown. Most compounds without a hit are left out; they make up all but 3.8% or so of the library.
SMILES,V-ATPase pHluor,Granule exo inh,T cell HTS,Beta2AR agonist,MPTP block,rCAG binder,rCAG bind conf,DNA CAG counter,others
O=C(NCCc1ccccc1)c1ccc2c(=O)[nH]c3c(C(=O)NCC4CCCO4)sc(=S)n3c2c1 (stereo not drawn),0,-2,372,6,0,91*,93*,71*,
COc1cc(/C=C2/SC(=S)N(Cc3ccccc3)C2=O)ccc1O,5,-4,237,1,5,55*,35*,18*,
COC(=O)C1CN(Cc2ccc(F)cc2)CCS(=O)(=O)N1Cc1cn(Cc2ccccc2)nn1 (stereo not drawn),·,·,·,·,·,0,·,·,
Cc1cccc(C(=O)NC(C(=O)Nc2ccc(S(=O)(=O)Nc3nccs3)cc2)C(C)C)c1 (stereo not drawn),4,6,·,-2,-1,42*,35*,13*,
Nc1nn2c(-c3ccccc3)cc(=O)[nH]c2c1N=Nc1ccc(Br)cc1,8,7,·,-2,2,35*,80*,40*,
CCC(=O)Nc1ccc2c(c1)C(=O)N(C)[C@@H]1CC[C@@H](CC(=O)NCc3ccc(OC)cc3)O[C@H]1CO2,·,·,·,·,·,6,·,·,
O=C(OC12CCCN(C1)/C(=C/c1cccc(Cl)c1)C2)C1CCCCC1 (stereo not drawn),·,·,·,·,·,3,·,·,
CCC(NC(=O)C1CCCN(c2ncccn2)C1)c1ccccc1 (stereo not drawn),·,·,·,·,·,-4,·,·,
COc1cc(/C=C2\S/C(=N/S(=O)(=O)c3ccccc3)NC2=O)c([N+](=O)[O-])cc1OC,2,-3,302,0,-1,77*,73*,33*,DNA CAG DR=6.6*
CC(=O)/C=C\c1cn(-c2ncc(C(F)(F)F)cc2Cl)c2ccccc12,1,-5,312,-8,6,1,·,·,
O=C(O)CN1C(=O)/C(=C\c2ccccc2OCc2ccccc2)SC1=S,-1,-6,·,·,2,73*,73*,33*,DNA CAG DR=i
O=S(=O)(Nc1cc(S(=O)(=O)N2CCCC2)ccc1O)c1ccc(Cl)s1,-3,0,·,-10,16,30,·,·,
COc1ccc2oc(/C=C/N(C)C)c(C(=O)c3ccc(Cl)cc3)c2c1,1,-1,242,3,0,40*,11,9.7*,
COc1cc(NS(=O)(=O)c2ccc(NC(=O)COc3cccc(C)c3)cc2)nc(OC)n1,-1,-9,204,0,-3,26,·,·,
COCCn1c(SCc2cc(C(C)=O)ccc2OC)nc2cc(Cl)ccc2c1=O,1,-4,368,8,0,42*,4,4,
COc1cc(/C=C2/C(=O)NN(c3ccc(C)c(Cl)c3)C2=O)cc([N+](=O)[O-])c1O,-7,5,194,9,3,98*,52*,16*,
CC1(C(=O)NS(=O)(=O)c2ccc3ccccc3c2)CCN1C(=O)CC1CCCCC1 (stereo not drawn),·,6,·,·,2,39*,57*,20*,
CCOC(=O)c1sc(N2C(=O)C(O)=C(C(=O)c3ccco3)C2c2ccc(C)o2)nc1C (stereo not drawn),-1,-15,413,10,4,44*,59*,21*,
CCc1nnc(NS(=O)(=O)c2ccc(NC(=S)Nc3ccc(F)cc3)cc2)s1,1,4,453,3,0,14,·,·,
O=C1N(CCCO)CCC12CCCCC2,·,·,·,·,·,1,·,·,
COc1ccc(OC)c(CN(CC(F)(F)F)S(=O)(=O)c2ccccc2Br)c1,·,·,·,·,·,1,·,·,
O=C(CSc1nc2ccc(Cl)cc2[nH]1)NCc1ccco1,-2,-1,434,2,1,2,·,·,
COc1ccc2[nH]c3c(c2c1)CCN[C@]31C(=O)N(Cc2ccccc2)c2ccccc21,·,·,·,·,·,7,·,·,
N=C1/C(=C\c2ccc(SCc3ccccc3)o2)C(=O)N=C2SC(CC(=O)N3CCOCC3)=NN12,-2,1,173,-7,8,71*,68*,30*,
O=C(CS(=O)(=O)c1ccc(F)cc1)Nc1nnc(-c2ccccc2Cl)o1,-1,-11,493,-1,-1,13,·,·,
SMILES,V-ATPase pHluor,Granule exo inh,T cell HTS,Beta2AR agonist,MPTP block,rCAG binder,rCAG bind conf,DNA CAG counter,others
O=C(Nc1ccc(C(=O)O)cc1)/C(=C\C=C\c1ccccc1)NC(=O)c1ccccc1Br,-6,0,345,8,1,54*,35*,12*,
C=CCN1[C@@H](Cc2ccccc2)COc2cccc(N3CCCC3)c2S1(=O)=O,·,·,·,·,·,10,·,·,
CC(C)(C)c1ccc(S(=O)(=O)N2CCCC(C(=O)N3CCN(Cc4ccccc4)CC3)C2)cc1 (stereo not drawn),·,·,·,·,·,4,·,·,
COc1cc(/C=C2/C(=O)NN(c3cccc(Cl)c3)C2=O)cc(OC)c1O,2,4,178,-44,4,50*,14,6.8*,
CN(Cc1nccn1C)C(=O)c1cc(COc2cccc(C(F)(F)F)c2)on1,-2,-8,300,8,-1,-7,·,·,
Cc1ccc(Nc2nnc(SC/C(O)=C(\C#N)c3nc4ccccc4[nH]3)s2)c(C)c1,-2,0,276,0,7,39*,41*,16*,
CCN(CC)C(=O)CC[C@@H]1CC[C@]2(CCCN(Cc3cccc4ccccc34)C2)O1,·,·,·,·,·,-3,·,·,
CCc1cc2ccc(C)cc2nc1SCC(=O)Nc1cc(OC)c(OC)cc1C(=O)O,-6,3,238,6,-1,45*,76*,28*,DNA CAG DR=i
CC(=O)CC[C@H]1CC[C@]2(CCCN(Cc3nccn3C)C2)O1,·,·,·,·,·,2,·,·,
C[C@@H]1O[C@@H](n2c3ccc(Cl)cc3c3ccc4c5cc(Cl)ccc5[nH]c4c32)[C@H](O)[C@H](O)[C@H]1O,·,·,·,·,·,62*,60*,42*,
CCNC(=S)NNC(=O)c1cc(-c2cccc(OC)c2)nc2ccccc12,-3,2,216,2,2,11,·,·,

# Bioassay records deposited in PubChem by several laboratories.
